From ChEMBL document CHEMBL4622838, “Deuteration of the farnesyl terminal methyl groups of δ-tocotrienol and its effects on the metabolic stability and ability of inducing G-CSF production” (Bioorg Med Chem, 2020) come the findings set out here.

The nature of data set [1]: AUC (0 to last) in CD2F1 mouse at 50 mg/kg, iv measured up to 24 hrs. It is filed as ADME, organism-based. Also noted: dose 50 mg/kg, route intravenous, time 0 - last. The following applies: in vivo. In a few lines: (§1)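 Single IV bolus in CD2F1 mice, emulsified in PBS with 33% PEG400 and 2% tween 80 (150 µL/mouse, 0.22 µm filtered), n = 4 per group. Retro-orbital blood into EDTA-K tubes at 0, 5, 10, 30 min and 1, 2, 4, 6, 12, 24 h. Plasma extracted with methanol/ascorbic acid plus heptane/BHT, internal standard, HPLC-fluorescence.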

The nature of data set [2]: AUC (0 to last) in CD2F1 mouse at 200 mg/kg, sc measured up to 24 hrs. It counts as ADME, organism-based. Also noted: dose 200 mg/kg, route subcutaneous, time 0 - last. The following applies: in vivo. An outline of the steps:
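Single SC injection in CD2F1 mice, emulsified in PBS with 5% tween 80 (100 µL/mouse, 0.22 µm filtered), n = 4 per group. Retro-orbital blood into EDTA-K tubes at 0, 7.5, 15, 30 min and 1, 2, 4, 6, 8, 12, 24 h. Plasma extracted with methanol/ascorbic acid plus heptane/BHT, internal standard, HPLC-fluorescence.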

A short description of data set [3]: Cmax in CD2F1 mouse at 200 mg/kg, sc measured up to 24 hrs. The note with it: in vivo. It is filed as ADME, organism-based. Also noted: dose 200 mg/kg, route subcutaneous. An outline of the steps: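 Single subcutaneous dose, 200 mg/Kg, emulsified in PBS with 5% tween 80, 100 µL/mouse, filter-sterilized; n = 4 per group. Retro-orbital blood into EDTA potassium tubes at 0, 7.5, 15, 30 min, 1, 2, 4, 6, 8, 12, 24 h; plasma at -80 °C. Heptane/methanol extraction with internal standard, HPLC-fluorescence; peak concentration taken from the concentration-time profile.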

Data set [4] in a line: Intrinsic clearance in mouse liver microsomes. It is filed as ADME, Microsome. An outline of the steps: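 Mouse liver microsomes (5 mg protein/mL) in potassium phosphate buffer pH 7.4 with EDTA; compound 1 µM preincubated 30 min at 37 °C, reaction started with NADPH-generating system (NADP⁺, glucose-6-phosphate, MgCl₂, G6PDH); no-NADPH control. Sampled at 5, 15, 30 min into cold acetonitrile with internal standard; percent remaining measured; half-life and clearance calculated; n = 3.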
A general note: Liver microsomes are vesicles of endoplasmic reticulum, rich in cytochrome P450 enzymes.

Data set [5] in a line: AUC (0 to infinity) in CD2F1 mouse at 50 mg/kg, iv measured up to 24 hrs. It counts as ADME, organism-based. Also noted: dose 50 mg/kg, time infinity, route intravenous. The note with it: in vivo. In a few lines:
as §1

The nature of data set [6]: Half life in mouse liver microsomes. It is filed as ADME, Microsome.
Data set [7] can be described thus: Metabolic stability in mouse liver microsomes assessed as compound degradation at 1 uM preincubated for 30 mins followed by NADPH addition measured up to 30 mins by HPLC-UV analysis. It is filed as ADME, Microsome. The following applies: 0.5 h. In a few lines: (§2)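 Mouse liver microsomes (5 mg protein/mL) in 0.2 M potassium phosphate, pH 7.4, with EDTA. Test compound at 1 µM preincubated 30 min at 37 °C, then started with an NADPH-generating system (NADP⁺, Glc-6-PO₄, MgCl₂, G6PDH); controls received buffer in place of NADPH. Sampled at 5, 15 and 30 min into cold acetonitrile containing GT3 internal standard. Percent remaining reported, n = 3.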

Data set [8] in a line: Metabolic stability in mouse live microsomes assessed as compound degradation in absence of NADPH. It is filed as ADME, Liver, Microsome. An outline of the steps: as §2
The nature of data set [9]: Plasma concentration in CD2F1 mouse at 200 mg/kg, sc administered as single dose measured after 1 hr by HPLC-fluorescence analysis. It counts as ADME, organism-based. In a few lines:
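Single subcutaneous dose of 200 mg/Kg in CD2F1 mice, emulsified in PBS with 5% tween 80 and filter-sterilized, n = 3–4. Retro-orbital blood drawn at 0 min to 24 h. Plasma mixed with internal standard, methanol containing 2% ascorbic acid and heptane containing 1% BHT. Upper layer dried under N₂, reconstituted in methanol and quantified by HPLC-fluorescence.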

The nature of data set [10]: Clearance in CD2F1 mouse at 50 mg/kg, iv measured up to 24 hrs. It counts as ADME, organism-based. The following applies: in vivo. An outline of the steps:
(§3)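 Single IV bolus, 50 mg/Kg, emulsified in PBS with 33% PEG400 and 2% tween 80, 150 µL/mouse, filter-sterilized; n = 4 per group. Retro-orbital blood into EDTA potassium tubes at 0, 5, 10, 30 min, 1, 2, 4, 6, 12, 24 h. Plasma extracted with methanol (2% ascorbic acid) and heptane (1% BHT) plus internal standard; HPLC-fluorescence quantitation.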

Data set [11] in a line: Volume of distribution in CD2F1 mouse at 50 mg/kg, iv measured up to 24 hrs. It counts as ADME, organism-based. The following applies: in vivo. An outline of the steps: as §3
In data set [12] the test system is Mus musculus. The experiment in a line: Induction of G-CSF production in CD2F1 mouse at 200 mg/kg, sc by G-CSF ELISA kit method. It is filed as functional, organism-based. The following applies: TDE = time-dependent effect. An outline of the steps:
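CD2F1 mice, subcutaneous dose of 0.5 mM/Kg (200 mg/Kg) emulsified in PBS with 5% tween 80, n = 3–4. Blood taken into EDTA-K tubes at 8, 12, 24 and 48 h. Plasma spun at 1200 rpm, 15 min, 4 °C and held at −80 °C. G-CSF measured by mouse ELISA, each sample run in duplicate and averaged, with a standard curve on every plate.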
Background: ELISA stands for enzyme-linked immunosorbent assay.

Data set [13] relates to Mus musculus. The experiment in a line: Induction of G-CSF production in CD2F1 mouse at 200 mg/kg, sc pretreated with ketoconazole after 24 hrs by G-CSF ELISA kit method. It is filed as functional, organism-based. An outline of the steps: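 CD2F1 mice received ketoconazole in corn oil (5 mg/250 µL/mouse) by oral gavage at 26, 14 and 2 h before drug. Drug then given subcutaneously at 200 mg/Kg in 5% tween 80/PBS, n = 3. Plasma collected at 8 and 24 h. G-CSF measured by ELISA in duplicate against a per-plate standard curve.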

Calls of active or inactive are those of the source. No cut-off for these calls is given here.

For orientation: Cmax means the maximum level reached in the sampled fluid or tissue. By AUC is commonly meant concentration integrated over time. A higher AUC goes with high exposure. In general, Vd refers to a proportionality between amount in the body and measured concentration, not a real space. Lower therefore signals confinement near the circulation. As for `[2H]C([2H])([2H])C(=CCC/C(C)=C/CC/C(C)=C/CC[C@]1(C)CCc2cc(O)cc(C)c2O1)C([2H])([2H])[2H]`, the AUClast in data set [1] was 34213 ng·h/mL; in [2] it was 11354 ng·h/mL. The compound further returned a maximum concentration (Cmax) in [3] of 970 ng/mL. Also, the CLH in data set [4] was 3580 µL/min/mg. In data set [5], this compound displayed an AUC of 35707 ng·h/mL. The compound further had a t1/2 in data set [6] of 2.642 h. In addition, the Stability result in data set [7] is “Unstable”; in data set [8], “Stable”. For the same compound, the concentration at 1 h in data set [9] is 800 to 1000 ng/mL. The compound further had a CL in data set [10] of 23.3 mL/min/kg. The compound also gave a Vd in data set [11] of 21.3 L/kg.
As for `CC(C)=CCC/C(C)=C/CC/C(C)=C/CC[C@]1(C)CCc2cc(O)cc(C)c2O1` [DELTA-TOCOTRIENOL], the AUClast in [1] was 32804 ng·h/mL; in data set [2] it was 10314 ng·h/mL. For the same compound, the Activity entry with Mus musculus [12] and with Mus musculus [12] (tested as the 2H-labelled form) was “Tde” in each case. Besides, in data set [3], the Cmax came out at 810 ng/mL. For the same compound, the CLH in [4] stood at 5260 µL/min/mg. In [5], this compound returned an AUC of 33456 ng·h/mL. Further, the t1/2 in data set [6] was determined as 1.778 h. The Stability entry was “Unstable” in data set [7] and “Stable” in [8]. In data set [9], this compound showed a concentration at 1 h of 800 to 1000 ng/mL. Also, the outcome in the data set with Mus musculus [13] and in the data set on Mus musculus [13] (tested as the 2H-labelled form) was Active. The same compound had a CL in [10] of 24.92 mL/min/kg. The compound also yielded a distribution volume (Vd) in [11] of 20.7 L/kg.
